From ChEMBL document CHEMBL4613270, “Structure-Activity Relationship Study Enables the Discovery of a Novel Berberine Analogue as the RXRα Activator to Inhibit Colon Cancer” (J Med Chem, 2020)

System: KM12C
Experiment: Inhibition of cell proliferation of human KM12C cells incubated for 15 hrs by MTT assay
Assay type: functional, cell-based
Summary of the method: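 Cells plated at 1×10⁴ per well, incubated overnight at 37 °C, then exposed to a concentration series for 15 h. MTT (5 mg/mL stock) added for 4 h at 37 °C. Formazan dissolved in DMSO and absorbance read at 570 nm. IC50 derived from the dose-response curve.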

| Compound | IC50 [µM] |
| --- | --- |
| c1ccc2c[n+]3c(cc2c1)-c1cc2c(cc1CC3)OCO2 | 79.7 |
| COc1ccc2c(c1)CC[n+]1cc3cc4c(cc3cc1-2)OCO4 | 46.4 |
| COc1cccc2c[n+]3c(cc12)-c1cc2c(cc1CC3)OCO2 | 118 |
| COc1ccc2c(c1)CC[n+]1cc3ccccc3cc1-2 | 129 |
| COc1cc2c(cc1OC)-c1cc3cccc(OC)c3c[n+]1CC2 | 166 |
| COc1cc2c(cc1OC)-c1cc3c(OC)cccc3c[n+]1CC2 | 270 |
| COc1cc2c(cc1OC)-c1cc3ccc(OC)c(OC)c3c[n+]1CC2 [PALMATINE CHLORIDE] | 393 |
| COc1ccc2c(c1)CC[n+]1cc3cc(OC)c(OC)cc3cc1-2 | 83.5 |
| COc1cc2c(cc1OC)-c1cc3ccccc3c[n+]1CC2 | > 600 |
| COc1ccc2c(c1)CC[n+]1cc3c(OC)c(OC)ccc3cc1-2 | 37.9 |
| COc1cc2cc3[n+](cc2cc1OC)CCc1cc2c(cc1-3)OCO2 [PSEUDOBERBERINE] | 467 |
| COc1ccc2cc3[n+](cc2c1)CCc1cc2c(cc1-3)OCO2 | 52.7 |
| c1c2c(cc3c1OCO3)-c1cc3cc4c(cc3c[n+]1CC2)OCO4 | 57.2 |
| COc1cc2c(cc1OC)-c1cc3cc(OC)c(OC)cc3c[n+]1CC2 | > 600 |
